ChEMBL document CHEMBL1142013, “Tryptamine and homotryptamine-based sulfonamides as potent and selective inhibitors of 15-lipoxygenase” (Bioorg Med Chem Lett, 2005)

How the values were obtained:
[1] = target: T1, Polyunsaturated fatty acid 5-lipoxygenase (Homo sapiens, UniProt P09917); test: Inhibitory concentration against human 5-lipoxygenase
T1 sequence (P09917 whole entry): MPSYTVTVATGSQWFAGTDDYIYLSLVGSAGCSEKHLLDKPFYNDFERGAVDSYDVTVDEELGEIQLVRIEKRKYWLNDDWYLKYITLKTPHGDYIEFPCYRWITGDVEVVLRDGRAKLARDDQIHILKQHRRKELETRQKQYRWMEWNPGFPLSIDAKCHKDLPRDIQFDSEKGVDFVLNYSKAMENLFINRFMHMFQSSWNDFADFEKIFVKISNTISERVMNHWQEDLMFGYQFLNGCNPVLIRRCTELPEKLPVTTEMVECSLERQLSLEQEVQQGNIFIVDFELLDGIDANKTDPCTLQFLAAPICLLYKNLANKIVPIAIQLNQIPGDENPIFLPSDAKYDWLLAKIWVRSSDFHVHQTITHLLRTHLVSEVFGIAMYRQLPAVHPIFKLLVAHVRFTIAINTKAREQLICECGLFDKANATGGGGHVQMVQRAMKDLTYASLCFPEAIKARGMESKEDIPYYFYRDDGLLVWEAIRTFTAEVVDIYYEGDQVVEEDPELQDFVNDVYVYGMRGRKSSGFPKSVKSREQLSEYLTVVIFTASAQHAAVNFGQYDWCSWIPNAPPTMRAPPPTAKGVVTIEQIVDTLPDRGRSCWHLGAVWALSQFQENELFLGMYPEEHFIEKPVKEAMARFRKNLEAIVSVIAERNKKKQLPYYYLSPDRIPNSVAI
Outline: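 Recombinant human 5-LO enzyme. Inhibition was followed by oxidation of arachidonic acid as the substrate. IC50 values were determined.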

[2] = target: T2, Polyunsaturated fatty acid lipoxygenase ALOX15 (Oryctolagus cuniculus, UniProt P12530); test: Inhibitory concentration against rabbit reticulocyte 15-lipoxygenase with substrate arachidonic acid
T2 sequence (P12530 whole entry): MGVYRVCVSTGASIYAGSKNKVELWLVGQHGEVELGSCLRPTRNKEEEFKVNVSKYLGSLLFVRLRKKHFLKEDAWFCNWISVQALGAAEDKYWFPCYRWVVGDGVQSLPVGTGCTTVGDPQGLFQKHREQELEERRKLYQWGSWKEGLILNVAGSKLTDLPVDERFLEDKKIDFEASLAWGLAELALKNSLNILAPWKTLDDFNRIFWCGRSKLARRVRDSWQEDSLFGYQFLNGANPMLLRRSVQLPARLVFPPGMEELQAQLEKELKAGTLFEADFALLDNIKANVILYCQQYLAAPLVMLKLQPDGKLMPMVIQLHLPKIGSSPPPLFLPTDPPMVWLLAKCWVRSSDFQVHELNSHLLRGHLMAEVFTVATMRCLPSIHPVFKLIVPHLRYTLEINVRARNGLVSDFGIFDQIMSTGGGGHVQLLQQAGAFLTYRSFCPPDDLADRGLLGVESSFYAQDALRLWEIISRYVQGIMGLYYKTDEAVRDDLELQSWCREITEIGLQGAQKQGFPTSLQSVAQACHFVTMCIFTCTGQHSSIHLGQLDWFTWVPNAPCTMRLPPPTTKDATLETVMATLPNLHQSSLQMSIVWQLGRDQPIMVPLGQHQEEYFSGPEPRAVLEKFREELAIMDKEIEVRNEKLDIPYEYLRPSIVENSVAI
Outline: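 Purified rabbit reticulocyte 15-LO, isolated from phenylhydrazine-treated rabbits, with arachidonic acid as the substrate. IC50 comes from a colorimetric read-out in which the 15-HPETE product oxidizes Fe²⁺ under mildly acidic conditions. Many values were also verified by the spectrophotometric diene-formation rate (A₂₃₄).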

[3] = target: T2, Polyunsaturated fatty acid lipoxygenase ALOX15; test: Inhibitory concentration against isolated rabbit reticulocyte 15-lipoxygenase measured in the presence of linoleic acid
Outline: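 15-LO was purified from reticulocytes of phenylhydrazine-treated rabbits. Linoleic acid was the substrate. In a colorimetric assay, the 13-HPODE product oxidizes Fe²⁺ under mildly acidic conditions, and IC50 is derived from this. Many values were also checked spectrophotometrically by the rate of diene formation (A₂₃₄).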

[4] = target: T3, Polyunsaturated fatty acid lipoxygenase ALOX12 (Homo sapiens, UniProt P18054); test: Inhibitory concentration against human platelet-derived 12-lipoxygenase
T3 sequence (P18054 whole entry): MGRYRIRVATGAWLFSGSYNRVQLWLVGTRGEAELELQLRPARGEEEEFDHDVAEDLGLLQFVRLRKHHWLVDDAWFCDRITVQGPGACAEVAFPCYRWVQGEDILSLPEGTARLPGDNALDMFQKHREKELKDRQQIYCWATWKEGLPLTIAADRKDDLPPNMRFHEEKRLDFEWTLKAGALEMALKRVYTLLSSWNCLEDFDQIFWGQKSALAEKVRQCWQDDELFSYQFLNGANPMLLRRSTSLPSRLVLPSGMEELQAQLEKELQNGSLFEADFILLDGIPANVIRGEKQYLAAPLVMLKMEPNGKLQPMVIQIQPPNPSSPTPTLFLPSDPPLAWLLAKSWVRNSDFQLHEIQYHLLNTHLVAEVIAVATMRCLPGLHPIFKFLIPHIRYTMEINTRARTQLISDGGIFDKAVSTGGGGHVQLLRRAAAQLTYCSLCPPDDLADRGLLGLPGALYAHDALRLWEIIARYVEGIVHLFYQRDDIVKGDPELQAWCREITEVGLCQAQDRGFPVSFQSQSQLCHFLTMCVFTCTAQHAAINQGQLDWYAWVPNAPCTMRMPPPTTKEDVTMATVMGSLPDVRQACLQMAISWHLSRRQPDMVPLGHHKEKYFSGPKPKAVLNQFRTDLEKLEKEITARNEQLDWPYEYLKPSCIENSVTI

Row | IC50 [1] | IC50 [2] | IC50 [3] | IC50 [4] | SMILES
1 | > 3000 nM | 120 nM | 32 nM | > 10000 nM | CCCCCc1ccc(S(=O)(=O)NCCc2c(-c3ccc(Cl)cc3)[nH]c3ccccc23)cc1
2 | 3500 nM | 135 nM | 89 nM | > 10000 nM | NNC(=O)c1ccc(S(=O)(=O)NCCc2c(-c3cc4ccccc4o3)[nH]c3ccccc23)cc1
